Reference: ChEMBL document CHEMBL3817726, “Chemically Diverse Group I p21-Activated Kinase (PAK) Inhibitors Impart Acute Cardiovascular Toxicity with a Narrow Therapeutic Window” (J Med Chem, 2016)

How the values were obtained:
[1] = molecular target: Serine/threonine-protein kinase PAK 6 (Homo sapiens) (UniProt Q9NQU5); settings: 1 uM
[2] = molecular target: 5'-AMP-activated protein kinase catalytic subunit alpha-2 (Homo sapiens) (UniProt P54646); experiment: Inhibition of recombinant human PRKAA2 at 1 uM relative to control
[3] = molecular target: cAMP-dependent protein kinase catalytic subunit alpha (Homo sapiens) (UniProt P17612); experiment: Inhibition of recombinant human full length His-tagged PRKACA expressed in Escherichia coli at 1 uM relative to control
[4] = molecular target: Sodium-dependent serotonin transporter (Homo sapiens) (UniProt P31645); experiment: Inhibition of recombinant human 5HT transporter expressed in CHO cells at 10 uM relative to control; assay type: cell-based
[5] = molecular target: Serine/threonine-protein kinase Chk1 (Homo sapiens) (UniProt O14757); experiment: Inhibition of recombinant human full length His-tagged CHK1 expressed in Baculovirus at 1 uM relative to control
[6] = molecular target: Serine/threonine-protein kinase PAK 4 (Homo sapiens) (UniProt O96013); settings: 1 uM
[7] = molecular target: Serine/threonine-protein kinase 4 (Homo sapiens) (UniProt Q13043); experiment: Inhibition of recombinant human full length GST-tagged MST1 expressed in Baculovirus at 1 uM relative to control
[8] = molecular target: Serine/threonine-protein kinase PAK 5 (Homo sapiens) (UniProt Q9P286); experiment: Inhibition of recombinant human full length His-tagged PAK5 expressed in Baculovirus at 1 uM relative to control
[9] = molecular target: Serine/threonine-protein kinase Chk2 (Homo sapiens) (UniProt O96017); experiment: Inhibition of recombinant human full length His-tagged CHK2 expressed in Baculovirus at 1 uM relative to control
[10] = molecular target: 5'-AMP-activated protein kinase catalytic subunit alpha-1 (Homo sapiens) (UniProt Q13131); experiment: Inhibition of recombinant human PRKAA1 at 1 uM relative to control
[11] = molecular target: Serine/threonine-protein kinase 24 (Homo sapiens) (UniProt Q9Y6E0); experiment: Inhibition of recombinant human full length GST-tagged MST3 expressed in Baculovirus at 1 uM relative to control
[12] = molecular target: Ribosomal protein S6 kinase alpha-3 (Homo sapiens) (UniProt P51812); experiment: Inhibition of recombinant human full length GST-tagged RSK3 expressed in insect cells at 1 uM relative to control
[13] = molecular target: MAP/microtubule affinity-regulating kinase 3 (Homo sapiens) (UniProt P27448); experiment: Inhibition of recombinant human full length GST-tagged MARK3 expressed in Baculovirus at 1 uM relative to control
[14] = molecular target: Tyrosine-protein kinase Yes (Homo sapiens) (UniProt P07947); experiment: Inhibition of recombinant human full length GST-tagged YES expressed in Baculovirus at 1 uM relative to control
[15] = molecular target: Tyrosine-protein kinase ABL2 (Homo sapiens) (UniProt P42684); experiment: Inhibition of recombinant human full length His-tagged ARG expressed in Baculovirus at 1 uM relative to control
Mus musculus = experiment: fCmax associated with acute adverse effect in mouse at 50 mg/kg, ip; assay type: ADME, organism-based; settings: in vivo
How it was run: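 Mouse tolerability studies at multiple doses, oral or intraperitoneal. Minimum unbound plasma concentration associated with adverse effects (total Cmax converted to unbound) compared with IC50 for inhibition of MEK1 S298 phosphorylation in cells.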

[16] = molecular target: Tyrosine-protein kinase Mer (Homo sapiens) (UniProt Q12866); experiment: Inhibition of recombinant human GST-tagged Mer expressed in Baculovirus at 1 uM relative to control
[17] = molecular target: Proto-oncogene tyrosine-protein kinase Src (Homo sapiens) (UniProt P12931); experiment: Inhibition of recombinant human full length His-tagged SRC expressed in Baculovirus at 1 uM relative to control
[18] = molecular target: Ribosomal protein S6 kinase alpha-6 (Homo sapiens) (UniProt Q9UK32); experiment: Inhibition of recombinant human full length GST-tagged RSK4 expressed in Baculovirus at 1 uM relative to control
[19] = Cmax associated with acute adverse effect in mouse at 50 mg/kg, ip; assay type: ADME, organism-based; design: dose 50 mg/kg, route intraperitoneal; settings: in vivo
How it was run: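 Mouse tolerability studies tested multiple doses, given orally or intraperitoneally. Plasma drug concentrations were measured, including at a 15 min time point. The minimum concentration associated with adverse clinical signs or death was taken as the adverse Cmax and was converted to an unbound value.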

[20] = molecular target: Phosphorylase b kinase gamma catalytic chain, skeletal muscle/heart isoform (Homo sapiens) (UniProt Q16816); experiment: Inhibition of recombinant human full length GST-tagged PHKgamma 1 expressed in Baculovirus at 1 uM relative to control
[21] = molecular target: High affinity nerve growth factor receptor (Homo sapiens) (UniProt P04629); experiment: Inhibition of recombinant human His-tagged TRKA (441 to 796 residues) expressed in Baculovirus at 1 uM relative to control
[22] = molecular target: Proto-oncogene tyrosine-protein kinase receptor Ret (Homo sapiens) (UniProt P07949); experiment: Inhibition of recombinant human full length GST-tagged RET expressed in Baculovirus at 1 uM relative to control
[23] = Ratio of fCmax associated with acute adverse effect in mouse at 50 mg/kg, ip to IC50 for PAK1/2-mediated phosphorylation of MEK1 at serine 298 in human EBC1 cells
How it was run: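 Mouse tolerability study run at multiple doses, here by i.p. injection. Plasma drug levels were measured, and total concentration was converted to unbound. The minimum unbound Cmax associated with adverse effects (C_max,adverse,u) was divided by the cellular IC50 for inhibition of PAK1/2-mediated MEK1 S298 phosphorylation.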

[24] = molecular target: Serine/threonine-protein kinase MARK1 (Homo sapiens) (UniProt Q9P0L2); experiment: Inhibition of recombinant human full length GST-tagged MARK1 expressed in Baculovirus at 1 uM relative to control
[25] = molecular target: Adenosine receptor A2a (Homo sapiens) (UniProt P29274); experiment: Inhibition of recombinant human adenosine A2A receptor expressed in HEK293 cells at 10 uM relative to control; assay type: cell-based
[26] = molecular target: Adenosine receptor A1 (Homo sapiens) (UniProt P30542); experiment: Inhibition of recombinant human adenosine A1 receptor expressed in CHO cells at 10 uM relative to control; assay type: cell-based
[27] = Fraction unbound in mouse plasma at 50 mg/kg, ip; assay type: ADME, organism-based
[28] = molecular target: Testis-specific serine/threonine-protein kinase 1 (Homo sapiens) (UniProt Q9BXA7); experiment: Inhibition of recombinant human full length His-tagged TSSK1 expressed in Baculovirus at 1 uM relative to control
[29] = Cmax in mouse at 50 mg/kg, ip; assay type: ADME, organism-based; design: dose 50 mg/kg, route intraperitoneal; settings: in vivo
[30] = molecular target: Glycogen synthase kinase-3 beta (Homo sapiens) (UniProt P49841); experiment: Inhibition of recombinant human full length His-tagged GSK3beta expressed in Baculovirus at 1 uM relative to control
[31] = molecular target: Protein kinase C alpha type (Homo sapiens) (UniProt P17252); experiment: Inhibition of recombinant human full length PKCalpha expressed in Baculovirus at 1 uM relative to control
[32] = molecular target: Serine/threonine-protein kinase 25 (Homo sapiens) (UniProt O00506); experiment: Inhibition of recombinant human full length GST-tagged YSK1 expressed in Baculovirus at 1 uM relative to control
[33] = molecular target: Ribosomal protein S6 kinase alpha-2 (Homo sapiens) (UniProt Q15349); experiment: Inhibition of recombinant human full length His-tagged RSK2 expressed in Baculovirus at 1 uM relative to control
[34] = molecular target: Serine/threonine-protein kinase 26 (Homo sapiens) (UniProt Q9P289); experiment: Inhibition of recombinant human full length GST-tagged MST4 expressed in Baculovirus at 1 uM relative to control
[35] = molecular target: Protein kinase C theta type (Homo sapiens) (UniProt Q04759); experiment: Inhibition of recombinant human full length His-tagged PKCtheta expressed in Baculovirus at 1 uM relative to control
[36] = molecular target: CDK7/Cyclin H/MNAT1 (Homo sapiens) (UniProt P51946+P50613+P51948); experiment: Inhibition of recombinant human full length His-tagged CDK7/cyclin H/MNAT1 expressed in Baculovirus at 1 uM relative to control
[37] = molecular target: Receptor-type tyrosine-protein kinase FLT3 (Homo sapiens) (UniProt P36888); experiment: Inhibition of recombinant human full length His-tagged FLT3 expressed in Baculovirus at 1 uM relative to control
[38] = molecular target: Tyrosine-protein kinase Lyn (Homo sapiens) (UniProt P07948); experiment: Inhibition of recombinant human full length His-tagged LynB expressed in Baculovirus at 1 uM relative to control
Sequence of Tyrosine-protein kinase Lyn (Homo sapiens) (P07948 2-512 limits assumed): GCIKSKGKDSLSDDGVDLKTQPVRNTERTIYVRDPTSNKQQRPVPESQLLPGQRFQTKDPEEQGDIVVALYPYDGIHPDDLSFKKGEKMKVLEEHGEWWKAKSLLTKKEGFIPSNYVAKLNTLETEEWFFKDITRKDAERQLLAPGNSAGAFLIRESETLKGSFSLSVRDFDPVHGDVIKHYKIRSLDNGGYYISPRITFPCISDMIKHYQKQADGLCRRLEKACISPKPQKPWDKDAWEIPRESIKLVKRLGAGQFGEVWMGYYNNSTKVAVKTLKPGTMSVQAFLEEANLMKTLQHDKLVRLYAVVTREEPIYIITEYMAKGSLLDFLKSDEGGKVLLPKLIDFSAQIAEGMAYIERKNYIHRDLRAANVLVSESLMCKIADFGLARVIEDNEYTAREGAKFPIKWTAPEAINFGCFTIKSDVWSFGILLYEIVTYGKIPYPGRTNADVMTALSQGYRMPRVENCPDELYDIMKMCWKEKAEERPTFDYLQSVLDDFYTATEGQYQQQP

Sequence of Serine/threonine-protein kinase 4 (Homo sapiens) (Q13043 whole entry): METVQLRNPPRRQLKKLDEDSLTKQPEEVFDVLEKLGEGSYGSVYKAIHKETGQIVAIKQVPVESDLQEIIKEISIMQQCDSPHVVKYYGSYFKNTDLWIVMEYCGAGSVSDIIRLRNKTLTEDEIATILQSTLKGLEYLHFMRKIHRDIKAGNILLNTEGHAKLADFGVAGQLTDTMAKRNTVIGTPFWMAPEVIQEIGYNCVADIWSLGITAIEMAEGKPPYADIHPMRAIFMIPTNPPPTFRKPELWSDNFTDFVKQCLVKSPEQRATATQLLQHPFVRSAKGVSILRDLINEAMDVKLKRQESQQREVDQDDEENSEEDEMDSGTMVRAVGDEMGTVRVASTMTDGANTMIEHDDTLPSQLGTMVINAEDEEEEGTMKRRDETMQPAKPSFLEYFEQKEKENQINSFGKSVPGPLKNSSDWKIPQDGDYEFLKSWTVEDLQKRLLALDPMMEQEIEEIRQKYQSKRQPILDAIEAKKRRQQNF
Sequence of 5'-AMP-activated protein kinase catalytic subunit alpha-1 (Homo sapiens) (Q13131 whole entry, looked up): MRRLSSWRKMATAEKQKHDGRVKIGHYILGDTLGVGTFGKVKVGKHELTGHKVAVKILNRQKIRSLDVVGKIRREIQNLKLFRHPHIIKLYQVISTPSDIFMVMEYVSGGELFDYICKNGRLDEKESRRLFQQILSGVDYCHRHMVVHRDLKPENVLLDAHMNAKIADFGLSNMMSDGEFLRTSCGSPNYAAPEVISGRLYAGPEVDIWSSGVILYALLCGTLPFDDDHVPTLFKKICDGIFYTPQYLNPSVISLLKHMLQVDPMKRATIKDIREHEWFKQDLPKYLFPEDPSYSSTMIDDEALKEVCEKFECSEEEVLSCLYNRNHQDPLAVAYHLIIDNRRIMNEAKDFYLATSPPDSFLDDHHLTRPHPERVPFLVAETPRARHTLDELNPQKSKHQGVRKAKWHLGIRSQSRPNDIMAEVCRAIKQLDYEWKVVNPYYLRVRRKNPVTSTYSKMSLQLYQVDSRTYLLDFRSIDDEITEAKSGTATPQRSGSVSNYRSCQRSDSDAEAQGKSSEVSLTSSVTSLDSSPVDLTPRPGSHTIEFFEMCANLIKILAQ
Sequence of Adenosine receptor A1 (Homo sapiens) (P30542 whole entry): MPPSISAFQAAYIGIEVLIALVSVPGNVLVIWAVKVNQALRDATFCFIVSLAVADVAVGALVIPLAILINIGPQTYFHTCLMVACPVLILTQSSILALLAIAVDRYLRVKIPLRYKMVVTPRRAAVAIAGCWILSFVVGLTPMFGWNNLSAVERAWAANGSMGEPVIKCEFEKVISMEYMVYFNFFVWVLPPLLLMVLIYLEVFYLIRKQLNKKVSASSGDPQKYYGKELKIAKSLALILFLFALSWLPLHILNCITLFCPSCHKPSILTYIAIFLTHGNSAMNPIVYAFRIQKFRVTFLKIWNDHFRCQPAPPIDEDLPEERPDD
Sequence of Serine/threonine-protein kinase PAK 5 (Homo sapiens) (Q9P286 whole entry, looked up): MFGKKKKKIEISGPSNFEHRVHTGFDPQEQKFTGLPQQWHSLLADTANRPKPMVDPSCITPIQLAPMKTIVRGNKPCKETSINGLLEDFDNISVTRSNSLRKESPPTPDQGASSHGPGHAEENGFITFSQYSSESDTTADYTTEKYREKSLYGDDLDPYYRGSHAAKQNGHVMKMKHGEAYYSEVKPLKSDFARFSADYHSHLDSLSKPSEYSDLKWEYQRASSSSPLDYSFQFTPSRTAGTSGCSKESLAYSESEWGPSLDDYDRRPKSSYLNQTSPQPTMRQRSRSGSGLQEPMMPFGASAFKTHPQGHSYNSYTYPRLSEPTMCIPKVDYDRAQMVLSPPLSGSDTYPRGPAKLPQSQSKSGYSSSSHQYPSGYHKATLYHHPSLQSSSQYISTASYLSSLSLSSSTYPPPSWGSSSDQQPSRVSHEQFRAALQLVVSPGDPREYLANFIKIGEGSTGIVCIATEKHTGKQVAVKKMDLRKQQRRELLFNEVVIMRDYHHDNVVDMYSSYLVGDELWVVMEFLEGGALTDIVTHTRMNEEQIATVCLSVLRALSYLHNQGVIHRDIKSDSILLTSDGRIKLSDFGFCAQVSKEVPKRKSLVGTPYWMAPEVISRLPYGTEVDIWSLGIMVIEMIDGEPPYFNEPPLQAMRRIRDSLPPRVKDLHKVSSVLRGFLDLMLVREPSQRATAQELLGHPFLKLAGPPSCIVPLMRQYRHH
Sequence of Serine/threonine-protein kinase 25 (Homo sapiens) (O00506 whole entry, looked up): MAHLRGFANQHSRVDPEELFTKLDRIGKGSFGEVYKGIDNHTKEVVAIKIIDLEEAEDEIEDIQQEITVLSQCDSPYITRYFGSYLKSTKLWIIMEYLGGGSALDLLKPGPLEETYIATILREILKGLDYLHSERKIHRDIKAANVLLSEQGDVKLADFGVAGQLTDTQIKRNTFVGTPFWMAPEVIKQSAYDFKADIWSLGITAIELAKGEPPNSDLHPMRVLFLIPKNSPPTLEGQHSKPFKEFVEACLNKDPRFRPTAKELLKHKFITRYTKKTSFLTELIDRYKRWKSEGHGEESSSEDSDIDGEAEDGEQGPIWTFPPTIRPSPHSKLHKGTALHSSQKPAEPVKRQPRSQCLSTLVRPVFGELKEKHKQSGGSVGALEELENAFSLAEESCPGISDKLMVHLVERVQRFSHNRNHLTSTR
Sequence of Adenosine receptor A2a (Homo sapiens) (P29274 whole entry): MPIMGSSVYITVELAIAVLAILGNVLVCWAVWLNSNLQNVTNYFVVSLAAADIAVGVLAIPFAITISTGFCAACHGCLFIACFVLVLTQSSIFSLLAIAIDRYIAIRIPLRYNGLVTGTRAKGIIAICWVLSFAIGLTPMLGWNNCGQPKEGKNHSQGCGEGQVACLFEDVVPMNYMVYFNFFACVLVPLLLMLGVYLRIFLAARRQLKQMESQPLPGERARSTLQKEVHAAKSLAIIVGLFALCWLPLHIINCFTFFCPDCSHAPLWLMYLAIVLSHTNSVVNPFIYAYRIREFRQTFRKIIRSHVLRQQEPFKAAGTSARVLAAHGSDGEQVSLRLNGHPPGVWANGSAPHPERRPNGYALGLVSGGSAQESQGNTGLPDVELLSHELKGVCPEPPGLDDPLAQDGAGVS
Sequence of Serine/threonine-protein kinase 26 (Homo sapiens) (Q9P289 2-416 limits assumed): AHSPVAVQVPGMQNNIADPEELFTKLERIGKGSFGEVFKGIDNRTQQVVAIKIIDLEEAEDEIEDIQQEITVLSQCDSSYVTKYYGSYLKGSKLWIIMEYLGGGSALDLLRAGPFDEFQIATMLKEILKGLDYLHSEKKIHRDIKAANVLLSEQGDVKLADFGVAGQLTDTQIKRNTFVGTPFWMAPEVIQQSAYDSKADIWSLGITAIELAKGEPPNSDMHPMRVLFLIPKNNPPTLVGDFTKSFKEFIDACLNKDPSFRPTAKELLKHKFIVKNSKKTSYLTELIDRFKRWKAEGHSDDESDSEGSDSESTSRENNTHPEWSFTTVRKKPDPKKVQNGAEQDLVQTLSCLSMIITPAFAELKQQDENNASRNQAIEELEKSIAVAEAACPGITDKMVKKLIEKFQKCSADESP
Sequence of Serine/threonine-protein kinase 24 (Homo sapiens) (Q9Y6E0 whole entry, looked up): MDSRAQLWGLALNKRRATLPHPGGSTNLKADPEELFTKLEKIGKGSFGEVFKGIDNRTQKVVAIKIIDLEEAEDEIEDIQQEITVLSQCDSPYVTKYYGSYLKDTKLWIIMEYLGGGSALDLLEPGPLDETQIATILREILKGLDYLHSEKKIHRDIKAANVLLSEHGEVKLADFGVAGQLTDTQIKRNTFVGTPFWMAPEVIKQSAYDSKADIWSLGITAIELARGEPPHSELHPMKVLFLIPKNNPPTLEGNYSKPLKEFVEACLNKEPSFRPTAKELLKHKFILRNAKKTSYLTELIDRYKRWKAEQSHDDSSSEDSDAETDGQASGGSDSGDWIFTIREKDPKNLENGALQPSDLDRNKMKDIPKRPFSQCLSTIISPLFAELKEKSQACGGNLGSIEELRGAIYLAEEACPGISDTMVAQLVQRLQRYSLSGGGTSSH
Sequence of Glycogen synthase kinase-3 beta (Homo sapiens) (P49841 whole entry, looked up): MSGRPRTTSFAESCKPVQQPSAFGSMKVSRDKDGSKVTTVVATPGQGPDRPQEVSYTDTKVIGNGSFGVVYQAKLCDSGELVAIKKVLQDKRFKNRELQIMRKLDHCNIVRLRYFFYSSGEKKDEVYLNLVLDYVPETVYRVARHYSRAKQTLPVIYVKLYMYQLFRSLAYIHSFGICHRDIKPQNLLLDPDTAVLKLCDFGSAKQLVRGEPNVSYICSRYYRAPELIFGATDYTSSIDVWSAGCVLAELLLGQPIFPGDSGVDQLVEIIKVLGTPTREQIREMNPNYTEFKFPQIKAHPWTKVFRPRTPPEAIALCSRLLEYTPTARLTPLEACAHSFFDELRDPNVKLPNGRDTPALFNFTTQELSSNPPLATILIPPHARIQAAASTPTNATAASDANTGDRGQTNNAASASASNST

For `Cc1nc(Nc2n[nH]c3c2CN(C(=O)N[C@H](CN(C)C)c2ccccc2)C3(C)C)c2sccc2n1` [PF-03758309], the inhibition [1] was > 75%, the inhibition [2] was > 75% and the inhibition [3] was > 75%. For the same compound, the inhibition [4] was > 75%, the inhibition [5] was > 75% and the inhibition [6] was > 75%. The inhibition [7] was > 75%, the inhibition [8] was > 75% and the inhibition [9] was > 75%. For the same compound, the inhibition [10] was > 75%, the inhibition [11] was > 75% and the inhibition [12] was > 75%. The inhibition [13] was > 75%, the inhibition [14] was > 75% and the inhibition [15] was > 75%. For the same compound, the fCmax (Mus musculus) was 1.6 µM, the inhibition [16] was > 75% and the inhibition [17] was > 75%. The inhibition [18] was > 75%, the Cmax [19] was 10 µM and the inhibition [20] was > 75%. The inhibition [21] was > 75%, the inhibition [22] was > 75% and the Ratio [23] was 1. For the same compound, the inhibition [24] was > 75%, the inhibition [25] was > 75% and the inhibition [26] was > 75%. For the same compound, the fraction unbound [27] was 0.163, the inhibition [28] was > 75% and the Cmax [29] was 10 µM. The inhibition [30] was > 75%, the inhibition [31] was > 75% and the inhibition [32] was > 75%. The inhibition [33] was > 75%, the inhibition [34] was > 75% and the inhibition [35] was > 75%. The inhibition [36] was > 75%, the inhibition [37] was > 75% and the inhibition [38] was > 75%.
